In PMC8063330 (Oncology Letters, 2021):

Columns and labels:
c-myc in SNU-638 cells = assay: c-myc level by western blotting in SNU-638; format: cell-based; settings: 24 h
Outline: (§1)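 Cells grown in RPMI-1640 with 10% FBS and exposed to test compound. Lysates run on SDS-PAGE and immunoblotted for c-Myc with tubulin as loading reference. HRP secondaries, ECL detection.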

c-myc in MKN-45 cells = assay: c-myc level by western blotting in MKN-45; format: cell-based; settings: 24 h
Outline: as §1

CCNC(=O)C[C@@H]1N=C(c2ccc(Cl)cc2)c2cc(OC)ccc2-n2c(C)nnc21 [I-BET-762]
c-myc level (c-myc in SNU-638 cells): downregulated the c-myc level
c-myc level (c-myc in MKN-45 cells): did not downregulate the c-myc level
